# Assay results: PubChem BioAssay AID651740 (Broad Institute, 2012)
# Out of some 5,600 compounds screened, about 1,200 (21%) were called active. Roughly 3% stayed inconclusive and do not appear here. These entries were drawn from the full list. A number with no mark means an inactive call.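 The calls were made as follows: active = mean inhibition above about 95%, with at least 55% of replicates also reaching it (limit read from the data); inconclusive = meets just one of the two conditions; inactive = meets neither condition.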
# Assay: Trypanosoma cruzi growth blockers in host fibroblasts – NIH3T3 host cells, beta-gal parasites, cherry-pick, set 2, confirmation (AID 651740);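 also: plate controls were neutral control median for no effect and positive control median for full effect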
# Conditions: T. cruzi beta-gal in NIH3T3, GalScreen luminescence, 90 h; at 2.09 µM; stronger effect = higher value
# Method in brief: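 System: T. cruzi Tulahuen C4 (beta-gal) in NIH/3T3 cells; Amount: 5,000 fibroblasts/well; Schedule: host attachment 3 h, co-culture ≥90 h, lysis 60 min; Signal: GalScreen luminescence (substrate 1:25 in Buffer B) after cell lysis; Buffer or medium: DMEM, 2% FBS, 1% PSG.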
row,SMILES,inhibition
1,C[C@@H]1CN([C@H](C)CO)C(=O)c2cc(C#Cc3ccccn3)cnc2O[C@H]1CN(C)Cc1ccccc1,76.7%
2,COc1ccc(NC(=O)Nc2ccc3c(c2)C(=O)N([C@H](C)CO)C[C@H](C)[C@H](CN(C)S(=O)(=O)c2ccc(Cl)cc2)OCCCC[C@H](C)O3)cc1,107% (active)
3,OC[C@@H]1[C@H](c2ccc(C#CC3(O)CCCC3)cc2)[C@H]2CN(Cc3cncnc3)CCCCN12,79.8%
4,Cc1noc(C)c1S(=O)(=O)Nc1ccc2c(c1)C(=O)N([C@@H](C)CO)C[C@@H](C)[C@H](CN(C)S(=O)(=O)c1ccc(Cl)cc1)OCCCC[C@H](C)O2,62.5%
5,CC(=O)NC[C@@H]1[C@@H](c2ccc(-c3ccccc3F)cc2)[C@@H](CO)N1C(=O)C1CC1,14.2%
6,O=C(Nc1cc(Cl)cc(Cl)c1)N[C@H]1CC[C@@H](CCNS(=O)(=O)c2cccc(F)c2)O[C@H]1CO,2.51%
7,CC(=O)N(C)C[C@H]1Oc2cc(C#CCN(C)C)ccc2S(=O)(=O)N([C@@H](C)CO)C[C@@H]1C,91.3%
8,C[C@@H]1CN([C@@H](C)CO)C(=O)c2cc(C#CC3CCCCC3)cnc2O[C@H]1CN(C)S(=O)(=O)c1ccccc1,85.8%
9,C[C@@H]1CN([C@@H](C)CO)S(=O)(=O)c2ccc(C#CCC3CCCC3)cc2O[C@H]1CN(C)C(=O)CC1CC1,64.9%
10,N#C[C@H]1[C@@H](c2ccc(C3=CCCCC3)cc2)[C@@H](CO)N1C(=O)NC1CCCCC1,59.4%
11,C[C@H]1CN([C@@H](C)CO)S(=O)(=O)c2ccc(C#Cc3cccc(F)c3)cc2O[C@@H]1CN(C)S(=O)(=O)c1cn(C)cn1,24.7%
12,O=C(c1cccc(F)c1)N1CC[C@@H]2[C@@H](CO)Nc3ccc(C#Cc4cccc(F)c4)cc3[C@@H]21,106% (active)
13,O=S(=O)(c1ccccc1)N1CC[C@@H]2[C@@H](CO)Nc3ccc(C#Cc4cccc(F)c4)cc3[C@@H]21,101% (active)
14,C[C@@H]1CN([C@H](C)CO)S(=O)(=O)c2ccc(C#CC3CCCC3)cc2O[C@@H]1CN(C)C(=O)Cc1ccncc1,66.3%
15,Cc1ccccc1S(=O)(=O)N1CC[C@H]2[C@H](CO)Nc3ccc(-c4cccc(F)c4)cc3[C@H]21,93.1%
16,C[C@@H]1CN([C@@H](C)CO)C(=O)c2cc(NC(=O)Nc3ccc(C(F)(F)F)cc3)ccc2O[C@@H](C)CCCCO[C@H]1CN(C)C(=O)c1ccccc1,69.7%
17,CCCC#Cc1ccc2c(c1)O[C@@H](CN(C)C(=O)c1ccccc1F)[C@H](C)CN([C@H](C)CO)S2(=O)=O,19.4%
18,N#C[C@@H]1[C@@H](c2ccc(/C=C/c3ccccc3)cc2)[C@@H](CO)N1C(=O)C1CC1,68.6%
19,Cc1ccc(-c2ccc3c(c2)O[C@H](CN(C)C)[C@@H](C)CN([C@H](C)CO)S3(=O)=O)cc1,41.9%
20,CC(C)(O)C#Cc1ccc([C@@H]2[C@H](CO)N3CCCCN(C(=O)c4cccc(F)c4)C[C@@H]23)cc1,-0.041%
21,C[C@@H]1CCCCO[C@H](CN(C)C(=O)NC2CCCCC2)[C@H](C)CN([C@H](C)CO)C(=O)c2cc(NS(=O)(=O)c3ccc(Cl)cc3)ccc2O1,50.5%
22,C[C@H](CO)N1C[C@H](C)[C@H](CN(C)C(=O)Nc2cccc3ccccc23)Oc2ncc(C#Cc3ccccc3)cc2C1=O,59.1%
23,COc1ccc(CN(C)C[C@H]2OCCCC[C@H](C)Oc3ccc(NC(=O)Nc4ccc5c(c4)OCO5)cc3C(=O)N([C@H](C)CO)C[C@@H]2C)cc1,83%
24,O=C(C[C@@H]1C[C@@H]2c3cc(NC(=O)c4ccc5c(c4)OCO5)ccc3O[C@@H]2[C@@H](CO)O1)NCc1ccc(Cl)cc1,-3.27%
25,C[C@H]1CN([C@@H](C)CO)C(=O)CCCn2cc(nn2)CO[C@H]1CN(C)C(=O)c1ccccc1,-12.4%

row,SMILES,inhibition
1,C[C@@H]1CN([C@H](C)CO)C(=O)c2cccc(NC(=O)c3ccc(-c4nccs4)cc3)c2O[C@@H]1CN(C)C(=O)Nc1ccc(C(F)(F)F)cc1,53%
2,COc1ccc(S(=O)(=O)N(C)C[C@H]2Oc3c(NC(=O)Nc4cccc5ccccc45)cccc3C(=O)N([C@@H](C)CO)C[C@H]2C)cc1,90.2%
3,CC(C)C#Cc1ccc2c(c1)O[C@H](CN(C)Cc1ccccc1)[C@H](C)CN([C@@H](C)CO)S2(=O)=O,105% (active)
4,COc1ccc(S(=O)(=O)Nc2ccc3c(c2)C(=O)N([C@H](C)CO)C[C@H](C)[C@H](CN(C)Cc2ccc(C(F)(F)F)cc2)O3)cc1,85.4%
5,C[C@@H]1CN([C@H](C)CO)S(=O)(=O)c2ccc(C#C[C@@H](C)O)cc2O[C@@H]1CN(C)Cc1ccc(-c2ccccc2)cc1,96.9% (active)
6,C[C@@H]1CN([C@@H](C)CO)S(=O)(=O)c2ccc(C#Cc3ccc(F)cc3)cc2O[C@H]1CN(C)C(=O)NC1CCCC1,81.2%
7,C[C@@H]1CN([C@H](C)CO)S(=O)(=O)c2ccc(C#Cc3ccncc3)cc2O[C@@H]1CN(C)S(=O)(=O)c1ccc(F)cc1,22.2%
8,COc1ccc(NC(=O)Nc2ccc3c(c2)C(=O)N([C@H](C)CO)C[C@@H](C)[C@H](CN(C)Cc2ccc(Cl)c(Cl)c2)OCCCC[C@@H](C)O3)cc1,114% (active)
9,O=C(CN1CCOCC1)N1CCCCN2[C@H](CO)[C@H](c3ccc(-c4ccccc4)cc3)[C@@H]2C1,49.3%
10,O=S(=O)(Cc1ccccc1)N1CCCCN2[C@@H](CO)[C@H](c3ccc(-c4ccccc4)cc3)[C@@H]2C1,78.8%
11,C[C@H](CO)N1C[C@H](C)[C@H](CN(C)Cc2cccnc2)Oc2cc(C#CC3CCCC3)ccc2S1(=O)=O,82.9%
12,C[C@@H]1CCCCO[C@@H](CN(C)Cc2ccc(Cl)c(Cl)c2)[C@H](C)CN([C@H](C)CO)C(=O)c2cc(NC(=O)Nc3ccc(F)cc3)ccc2O1,112% (active)
13,OC[C@@H]1Nc2ccc(-c3cccc(F)c3)cc2[C@H]2[C@@H]1CCN2Cc1ccncc1,55.6%
14,CC(C)NC(=O)N(C)C[C@H]1OCc2cn(nn2)CCCC(=O)N([C@@H](C)CO)C[C@H]1C,-10.9%
15,C[C@@H]1CN([C@H](C)CO)C(=O)c2cc(-c3cncnc3)cnc2O[C@H]1CN(C)C(=O)Nc1ccc2c(c1)OCO2,-52%
16,C[C@@H]1CN([C@@H](C)CO)S(=O)(=O)c2ccc(C#Cc3ccccc3)cc2O[C@@H]1CN(C)C(=O)Nc1ccccc1,99.8% (active)
17,C[C@H](CO)N1C[C@H](C)[C@H](CN(C)Cc2ccc(C(F)(F)F)cc2)OCCCC[C@H](C)Oc2ccc(NS(=O)(=O)c3ccc(Cl)cc3)cc2C1=O,104% (active)
18,COc1ccc(NC(=O)N(C)C[C@@H]2Oc3c(NC(=O)NC4CCCCC4)cccc3C(=O)N([C@@H](C)CO)C[C@@H]2C)cc1,23.4%
19,Cc1ccc(S(=O)(=O)N2C[C@@H](O)COC[C@@H]3O[C@H](CC(=O)NCc4ccc(Cl)c(Cl)c4)CC[C@H]32)cc1,50.2%
20,COCC(=O)N1CC[C@@H]2[C@@H](CO)Nc3ccc(-c4cccc(C#N)c4)cc3[C@@H]21,30.7%
21,O=C(c1cnccn1)N1CC[C@@H]2[C@H](CO)Nc3ccc(-c4cccc(F)c4)cc3[C@@H]21,87.3%
22,Cc1cccc(-c2ccc([C@@H]3[C@@H](CO)N4CCCCN(S(=O)(=O)c5cccs5)C[C@H]34)cc2)c1,94.4%
23,C[C@H](CO)N1C[C@H](C)[C@@H](CN(C)S(=O)(=O)c2cccc(F)c2)OCc2ccccc2-c2c(n(C)c3ccccc23)C1=O,91.4%
24,CC(C)CC#Cc1ccc2c(c1)O[C@H](CN(C)Cc1ccccc1F)[C@@H](C)CN([C@@H](C)CO)S2(=O)=O,113% (active)
